Test results reported in ChEMBL document CHEMBL1137701, “Synthesis, characterization and antimicrobial activity of Co(II), Zn(II) and Cd(II) complexes with N-benzyloxycarbonyl-S-phenylalanine” (2009).
≈ marks a conversion by molar mass, not a printed value.

Assays:
Format in all cases: functional
Micrococcus luteus [1] = assay: Antibacterial activity against Micrococcus luteus ATCC 10240 at 20 ug/disk after 24 hrs by agar diffusion method; conditions: ATCC 10240, 24 h, read-out: IZ
Procedure, shortened: (§1)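 Disc diffusion on 4-mm Mueller-Hinton agar, inoculated from 24 h MHB cultures (37 °C) diluted to 2×10^6 CFU/ml to give semiconfluent growth. 6-mm discs were impregnated with 1 mg/ml DMSO stock solutions. Plates were incubated 24 h at 37 °C and inhibition zone diameters measured in mm. DMSO solvent control; triplicate, averaged.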

Staphylococcus aureus [2] = assay: Antibacterial activity against Staphylococcus aureus ATCC 25923 at 20 ug/disk after 24 hrs by agar diffusion method; conditions: ATCC 25923, 24 h, read-out: IZ; procedure, shortened: as §1
[3] = test system: Staphylococcus epidermidis; assay: Antibacterial activity against Staphylococcus epidermidis ATCC 12228 at 20 ug/disk after 24 hrs by agar diffusion method; conditions: ATCC 12228, 24 h, read-out: IZ; procedure, shortened: as §1
Enterococcus faecalis [4] = assay: Antibacterial activity against Enterococcus faecalis ATCC 29212 at 20 ug/disk after 24 hrs by agar diffusion method; conditions: ATCC 29212, 24 h, read-out: IZ; procedure, shortened: as §1
Bacillus subtilis [5] = assay: Antibacterial activity against Bacillus subtilis ATCC 6633 at 20 ug/disk after 24 hrs by agar diffusion method; conditions: ATCC 6633, 24 h, read-out: IZ; procedure, shortened: as §1
Escherichia coli [6] = assay: Antibacterial activity against Escherichia coli ATCC 25922 at 20 ug/disk after 24 hrs by agar diffusion method; conditions: ATCC 25922, 24 h, read-out: IZ; procedure, shortened: as §1
Klebsiella pneumoniae [7] = assay: Antibacterial activity against Klebsiella pneumoniae NCIMB 9111 at 20 ug/disk after 24 hrs by agar diffusion method; conditions: NCIMB 9111, 24 h, read-out: IZ; procedure, shortened: as §1
Pseudomonas aeruginosa [8] = assay: Antibacterial activity against Pseudomonas aeruginosa ATCC 27853 at 20 ug/disk after 24 hrs by agar diffusion method; conditions: ATCC 27853, 24 h, read-out: IZ; procedure, shortened: as §1
Candida albicans [9] = assay: Antifungal activity against Candida albicans ATCC 24433 at 20 ug/disk after 72 hrs by agar diffusion method; conditions: ATCC 24433, 72 h, read-out: IZ
Procedure, shortened: (§2)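 Candida albicans grown 24 h at 25 °C in Sabouraud dextrose broth and diluted to 1×10^8 CFU/ml. This inoculum was spread on 4-mm Sabouraud dextrose agar. 6-mm discs were impregnated with 1 mg/ml DMSO stock solutions and incubated 72 h at 26 °C. Inhibition zone diameters measured in mm; DMSO control; triplicate, averaged.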

Candida albicans [10] = assay: Antifungal activity against Candida albicans ATCC 10259 at 20 ug/disk after 72 hrs by agar diffusion method; conditions: ATCC 10259, 72 h, read-out: IZ; procedure, shortened: as §2
Micrococcus luteus [11] = assay: Antibacterial activity against Micrococcus luteus ATCC 10240 after 24 hrs by broth microdilution method; conditions: ATCC 10240, 24 h
Procedure, shortened: (§3)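 Broth microdilution in Mueller-Hinton broth, run to NCCLS (2001). Overnight cultures were set to 2×10^6 CFU/ml final per well. Compounds were dissolved in 1% DMSO and tested as two-fold serial dilutions. TTC (0.05% final) served as growth indicator. Growth was read by absorbance at 600 nm after 24 h at 37 °C. MIC was the lowest concentration with no visible growth. Triplicate, with two growth controls.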

Staphylococcus aureus [12] = assay: Antibacterial activity against Staphylococcus aureus ATCC 25923 after 24 hrs by broth microdilution method; conditions: ATCC 25923, 24 h; procedure, shortened: as §3
[13] = test system: Staphylococcus epidermidis; assay: Antibacterial activity against Staphylococcus epidermidis ATCC 12228 after 24 hrs by broth microdilution method; conditions: ATCC 12228, 24 h; procedure, shortened: as §3
Enterococcus faecalis [14] = assay: Antibacterial activity against Enterococcus faecalis ATCC 29212 after 24 hrs by broth microdilution method; conditions: ATCC 29212, 24 h; procedure, shortened: as §3
Bacillus subtilis [15] = assay: Antibacterial activity against Bacillus subtilis ATCC 6633 after 24 hrs by broth microdilution method; conditions: ATCC 6633, 24 h; procedure, shortened: as §3
Escherichia coli [16] = assay: Antibacterial activity against Escherichia coli ATCC 25922 after 24 hrs by broth microdilution method; conditions: ATCC 25922, 24 h; procedure, shortened: as §3
Klebsiella pneumoniae [17] = assay: Antibacterial activity against Klebsiella pneumoniae NCIMB 9111 after 24 hrs by broth microdilution method; conditions: NCIMB 9111, 24 h; procedure, shortened: as §3
Pseudomonas aeruginosa [18] = assay: Antibacterial activity against Pseudomonas aeruginosa ATCC 27853 after 24 hrs by broth microdilution method; conditions: ATCC 27853, 24 h; procedure, shortened: as §3
Candida albicans [19] = assay: Antifungal activity against Candida albicans ATCC 24433 after 48 hrs by broth microdilution method
Procedure, shortened: (§4)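 Broth microdilution (NCCLS) in Sabouraud dextrose broth, 2×10^5 CFU/ml per well. Compounds in 1% DMSO were two-fold serially diluted over 62.5–1000, with 0.05% final triphenyltetrazolium chloride as growth indicator. Plates were incubated 48 h at 26 °C and growth read by absorbance at 600 nm. MIC is the lowest concentration without visible growth. Triplicate, with two growth controls.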

Candida albicans [20] = assay: Antifungal activity against Candida albicans ATCC 10259 after 48 hrs by broth microdilution method; procedure, shortened: as §4
[21] = test system: Staphylococcus epidermidis; assay: Antibacterial activity against Staphylococcus epidermidis ATCC 12228 at 10 ug/disk after 24 hrs by agar diffusion method; conditions: ATCC 12228, 24 h, read-out: IZ
Procedure, shortened: (§5)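 Reference antibiotic discs (ampicillin or amikacin) placed on 4-mm Mueller-Hinton agar inoculated to semiconfluent growth from 2×10^6 CFU/ml suspensions. Incubation 24 h at 37 °C, then inhibition zone diameter read in mm. Triplicate, averaged; done per NCCLS 1993 disc standard.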

Micrococcus luteus [22] = assay: Antibacterial activity against Micrococcus luteus ATCC 10240 at 10 ug/disk after 24 hrs by agar diffusion method; conditions: ATCC 10240, 24 h, read-out: IZ; procedure, shortened: as §5
Staphylococcus aureus [23] = assay: Antibacterial activity against Staphylococcus aureus ATCC 25923 at 10 ug/disk after 24 hrs by agar diffusion method; conditions: ATCC 25923, 24 h, read-out: IZ; procedure, shortened: as §5
Enterococcus faecalis [24] = assay: Antibacterial activity against Enterococcus faecalis ATCC 29212 at 10 ug/disk after 24 hrs by agar diffusion method; conditions: ATCC 29212, 24 h, read-out: IZ; procedure, shortened: as §5
Bacillus subtilis [25] = assay: Antibacterial activity against Bacillus subtilis ATCC 6633 at 10 ug/disk after 24 hrs by agar diffusion method; conditions: ATCC 6633, 24 h, read-out: IZ; procedure, shortened: as §5
Escherichia coli [26] = assay: Antibacterial activity against Escherichia coli ATCC 25922 at 10 ug/disk after 24 hrs by agar diffusion method; conditions: ATCC 25922, 24 h, read-out: IZ
Klebsiella pneumoniae [27] = assay: Antibacterial activity against Klebsiella pneumoniae NCIMB 9111 at 10 ug/disk after 24 hrs by agar diffusion method; conditions: NCIMB 9111, 24 h, read-out: IZ; procedure, shortened: as §5
Pseudomonas aeruginosa [28] = assay: Antibacterial activity against Pseudomonas aeruginosa ATCC 27853 at 10 ug/disk after 24 hrs by agar diffusion method; conditions: ATCC 27853, 24 h, read-out: IZ; procedure, shortened: as §5

Molecule | MBC (Micrococcus luteus [11]) | MIC (Micrococcus luteus [11]) | MBC (Staphylococcus aureus [12]) | MBC [13] | MIC [13] | MBC (Enterococcus faecalis [14]) | MIC (Enterococcus faecalis [14]) | MBC (Bacillus subtilis [15]) | MIC (Bacillus subtilis [15]) | MBC (Escherichia coli [16]) | MIC (Escherichia coli [16]) | MBC (Klebsiella pneumoniae [17]) | MIC (Klebsiella pneumoniae [17]) | MBC (Pseudomonas aeruginosa [18]) | MIC (Pseudomonas aeruginosa [18]) | zone of inhibition at 10 µg/disc [21] | zone of inhibition at 10 µg/disc (Micrococcus luteus [22]) | zone of inhibition at 10 µg/disc (Staphylococcus aureus [23]) | zone of inhibition at 10 µg/disc (Enterococcus faecalis [24]) | zone of inhibition at 10 µg/disc (Bacillus subtilis [25]) | also measured
O=C(N[C@@H](Cc1ccccc1)C(=O)O)OCc1ccccc1 | > 3340 µM | 3340 µM (≈ 1000 µg/mL) | > 3340 µM | > 3340 µM | 3340 µM (≈ 1000 µg/mL) | > 3340 µM | > 3340 µM | 3340 µM (≈ 1000 µg/mL) | 1670 µM (≈ 500 µg/mL) | > 3340 µM | 3340 µM (≈ 1000 µg/mL) | > 3340 µM | 3340 µM (≈ 1000 µg/mL) | > 3340 µM | > 3340 µM |  |  |  |  |  | zone of inhibition at 20 µg/disc (Micrococcus luteus [1]): 0 mm; zone of inhibition at 20 µg/disc (Staphylococcus aureus [2]): 0 mm; zone of inhibition at 20 µg/disc [3]: 8 mm; zone of inhibition at 20 µg/disc (Enterococcus faecalis [4]): 0 mm; zone of inhibition at 20 µg/disc (Bacillus subtilis [5]): 0 mm; zone of inhibition at 20 µg/disc (Escherichia coli [6]): 0 mm; zone of inhibition at 20 µg/disc (Klebsiella pneumoniae [7]): 0 mm; zone of inhibition at 20 µg/disc (Pseudomonas aeruginosa [8]): 0 mm; zone of inhibition at 20 µg/disc (Candida albicans [9]): 0 mm; zone of inhibition at 20 µg/disc (Candida albicans [10]): 0 mm; MIC (Staphylococcus aureus [12]): 3340 µM (≈ 1000 µg/mL); MFC (Candida albicans [19]; ATCC 24433, 48 h): 1660 µM (≈ 497 µg/mL); MIC (Candida albicans [19]; ATCC 24433, 48 h): 830 µM (≈ 248 µg/mL); MFC (Candida albicans [20]; ATCC 10259, 48 h): 1660 µM (≈ 497 µg/mL); MIC (Candida albicans [20]; ATCC 10259, 48 h): 830 µM (≈ 248 µg/mL)
CC1(C)S[C@@H]2[C@H](NC(=O)[C@H](N)c3ccccc3)C(=O)N2[C@H]1C(=O)O [AMPICILLIN] | 2 µM (≈ 0.699 µg/mL) | 1 µM (≈ 0.349 µg/mL) | 4 µM (≈ 1.4 µg/mL) | 6 µM (≈ 2.1 µg/mL) | 3 µM (≈ 1.05 µg/mL) | 6 µM (≈ 2.1 µg/mL) | 3 µM (≈ 1.05 µg/mL) | 10 µM (≈ 3.49 µg/mL) | 5 µM (≈ 1.75 µg/mL) | 22 µM (≈ 7.69 µg/mL) | 11 µM (≈ 3.84 µg/mL) | 33 µM (≈ 11.5 µg/mL) | 11 µM (≈ 3.84 µg/mL) | 46 µM (≈ 16.1 µg/mL) | 23 µM (≈ 8.04 µg/mL) | 12 mm | 33 mm | 26 mm | 16 mm | 15 mm | zone of inhibition at 10 µg/disc (Escherichia coli [26]): 18 mm; zone of inhibition at 10 µg/disc (Klebsiella pneumoniae [27]): 23 mm
NYSTATIN |  |  |  |  |  |  |  |  |  |  |  |  |  |  |  |  |  |  |  |  | MFC (Candida albicans [19]): 60 µM; MIC (Candida albicans [19]): 30 µM; MFC (Candida albicans [20]): 140 µM; MIC (Candida albicans [20]): 70 µM
NCC[C@H](O)C(=O)N[C@@H]1C[C@H](N)[C@@H](O[C@H]2O[C@H](CN)[C@@H](O)[C@H](O)[C@H]2O)[C@H](O)[C@H]1O[C@H]1O[C@H](CO)[C@@H](O)[C@H](N)[C@H]1O [AMIKACIN] |  |  |  |  |  |  |  |  |  | 6 µM (≈ 3.51 µg/mL) | 3 µM (≈ 1.76 µg/mL) | 9 µM (≈ 5.27 µg/mL) | 3 µM (≈ 1.76 µg/mL) | 12 µM (≈ 7.03 µg/mL) | 6 µM (≈ 3.51 µg/mL) | 33 mm | 31 mm | 25 mm | 23 mm | 32 mm | zone of inhibition at 10 µg/disc (Escherichia coli [26]): 30 mm; zone of inhibition at 10 µg/disc (Klebsiella pneumoniae [27]): 25 mm; zone of inhibition at 10 µg/disc (Pseudomonas aeruginosa [28]): 30 mm
